Reference: PubChem BioAssay AID504324 (Broad Institute, 2011)
Where “and” joins values, the source holds several entries; their conditions need not be identical. Identical values can stand only once. Calls of active or inactive are those of the source.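 Rule for the calls: active = compounds lowering the signal whose fitted half-maximal concentration is at most ten times their top tested dose; inconclusive = flat curve with a 30 to 70% drop, or poor fit; inactive = rising signal, flat curve, or potency beyond limit.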

test system: not listed separately; test: HIF pathway activation under zinc exposure, dose response, mechanism study for HIF pathway activator project, U2OS HRE-luc cells, zinc medium, dry powder (AID 504324); conditions: U2OS HRE-luciferase reporter, zinc medium, luminescence; at 38 µM (top of the series)
Method in brief: (§1)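 Test system – human osteosarcoma U2OS cells stably expressing 3×HRE-driven luciferase reporter · Buffer or medium – phenol red-free DMEM, 10% FBS, plus 50 µM zinc sulfate · Doses – 8-point, 3-fold compound series · Schedule – 24 h plating, then 24 h compound treatment at 37 °C · Detection – Steady-Glo luciferase luminescence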

Row | SMILES | activity change, negative = decrease
1 | Cc1ccc(Nc2nc(-c3ccccn3)nnc2-c2ccccc2)cn1 | 2240% (inactive)
2 | O=C(NCCCN1CCOCC1)c1cc(-c2ccccc2)on1 | 1480% (inactive)
3 | O=C(Nc1ccc2ccccc2n1)c1cc(-c2ccccc2)on1 | 22.8% (inactive)
4 | O=C(NCC1CCCCC1)c1cc(-c2ccccc2)on1 | 158% (inactive)
5 | c1ccc(-c2nnc(-c3ccccn3)nc2N2CCC(N3CCOCC3)CC2)cc1 | 4120% (inactive)
6 | c1ccc(-c2csc(Nc3nc(-c4ccccn4)nnc3-c3ccccc3)n2)cc1 | 315% (inactive)
7 | c1ccc(-c2nnc(-c3ccccn3)nc2NCC2CCOCC2)cc1 | 3680% (inactive)
8 | C[C@H](Nc1nc(-c2ccccn2)nnc1-c1ccccc1)C1CCCCC1 | 5570% (inactive)
9 | Oc1ccc(CN2CCc3ccccc3C2)c2cccnc12 | -77.2% (inactive) and 47.2% (inactive)
10 | OCCCNc1nc(-c2ccccn2)nnc1-c1ccccc1 | 3730% (inactive)
11 | Cc1cccc(CNc2nc(-c3ccccn3)nnc2-c2ccccc2)c1 | 6280% (inactive)
12 | CN(C)CCNC(=O)c1cc(-c2ccccc2)on1 | 31.3% (inactive)
13 | c1ccc(-c2nnc(-c3ccccn3)nc2NCC2CC2)cc1 | 5580% (inactive)
14 | O=C(NC1Cc2ccccc2C1)c1cc(-c2ccccc2)on1 | 146% (inactive)
15 | O=C(c1cc(-c2ccccc2)on1)N1CCN(c2ccncc2)CC1 | -13.1% (inactive)
16 | C=CCNc1nc(-c2ccccn2)nnc1-c1ccccc1 | 5230% (inactive)
17 | c1ccc(-c2nnc(-c3ccccn3)nc2NCCCN2CCOCC2)cc1 | 5050% (inactive)
18 | O=C(NCc1ccccc1)c1cc(-c2ccccc2)on1 | 64% (inactive)
19 | Cc1ccc(CNc2nc(-c3ccccn3)nnc2-c2ccccc2)cc1C | 4550% (inactive)
20 | Oc1ccc(CN2CCC(Cc3ccccc3)CC2)c2cccnc12 | 27.6% (inactive)
21 | Oc1ccc(CN2CCC3CCCCC3C2)c2cccnc12 (configuration not stated) | 916% (inactive)

Row | SMILES | activity change, negative = decrease
22 | c1ccc(-c2ccc(CNc3nc(-c4ccccn4)nnc3-c3ccccc3)cc2)cc1 | 3920% (inactive)
23 | O=C(c1cc(-c2ccccc2)on1)N1CCC(N2CCCC2)CC1 | 6.15% (inactive)
24 | Cn1c(NC(=O)c2cc(-c3ccccc3)on2)nc2ccccc21 | -2.21% (inactive)
25 | OCC1CCN(c2nc(-c3ccccn3)nnc2-c2ccccc2)CC1 | 1330% (inactive)
26 | c1ccc(-c2cccc(CNc3nc(-c4ccccn4)nnc3-c3ccccc3)c2)cc1 | 4810% (inactive)
27 | O=C(NCCCO)c1cc(-c2ccccc2)on1 | 811% (inactive)
28 | O=C(Nc1nc2ccccc2s1)c1cc(-c2ccccc2)on1 | 12.6% (inactive)
29 | c1ccc(-c2nnc(-c3ccccn3)nc2N2CCC(C3CCCCC3)C2)cc1 (configuration not stated) | 4900% (inactive)
30 | COc1cccc(CNc2nc(-c3ccccn3)nnc2-c2ccccc2)c1 | 4540% (inactive)
31 | O=C(c1cc(-c2ccccc2)on1)N1CCC(N2CCOCC2)CC1 | -1.04% (inactive)
32 | Clc1cccc(CNc2nc(-c3ccccn3)nnc2-c2ccccc2)c1 | 4600% (inactive)
33 | c1ccc(-c2nnc(-c3ccccn3)nc2NCCN2CCOCC2)cc1 | 3780% (inactive)
34 | c1ccc(-c2nnc(-c3ccccn3)nc2NCCc2ccccn2)cc1 | 4700% (inactive)
35 | O=C(Nc1ncc(-c2ccccc2)o1)c1cc(-c2ccccc2)on1 | 18.1% (inactive)
36 | c1ccc(CCNc2nc(-c3ccccn3)nnc2-c2ccccc2)cc1 | 4750% (inactive)
37 | c1ccc(-c2cnc(Nc3nc(-c4ccccn4)nnc3-c3ccccc3)s2)cc1 | 44.9% (inactive)
38 | C[C@@H](Nc1nc(-c2ccccn2)nnc1-c1ccccc1)C1CCCCC1 | 4780% (inactive)
39 | Cc1cccc(NC(=O)c2cc(-c3ccccc3)on2)n1 | 39.8% (inactive)
40 | Cc1cccc(CNC(=O)c2cc(-c3ccccc3)on2)c1 | -6.77% (inactive)
41 | O=C(Nc1ncc2ccccc2n1)c1cc(-c2ccccc2)on1 | 152% (inactive)
42 | c1ccc(-c2nnc(-c3ccccn3)nc2NCC2CCCCC2)cc1 | 8340% (inactive)

Row | SMILES | activity change, negative = decrease
43 | CN1CCN(c2nc(-c3ccccn3)nnc2-c2ccccc2)CC1 | 1500% (inactive)
44 | c1ccc(CNc2nc(-c3ccccn3)nnc2-c2ccccc2)cc1 | 5410% (inactive)
45 | O=C(Nc1nc(-c2ccccc2)cs1)c1cc(-c2ccccc2)on1 | -11.2% (inactive)
46 | Oc1ccc(CNC2Cc3ccccc3C2)c2cccnc12 | 314% (inactive)
47 | O=C(NCCCn1ccnc1)c1cc(-c2ccccc2)on1 | 1800% (inactive)
48 | O=C(c1cc(-c2ccccc2)on1)N1CCC(CO)CC1 | 14.3% (inactive)
49 | Cc1ccccc1CNc1nc(-c2ccccn2)nnc1-c1ccccc1 | 5380% (inactive)
50 | CC(Nc1nc(-c2ccccn2)nnc1-c1ccccc1)c1ccccc1 (configuration not stated) | 4380% (inactive)
51 | O=C(c1cc(-c2ccccc2)on1)N1CCc2cccnc21 | 44% (inactive)
52 | O=C(NCCN1CCOCC1)c1cc(-c2ccccc2)on1 | 1440% (inactive)
53 | c1ccc(-c2nnc(-c3ccccn3)nc2NCc2ccccn2)cc1 | 3330% (inactive)
54 | Cc1cccc(Nc2nc(-c3ccccn3)nnc2-c2ccccc2)n1 | 4620% (inactive)
55 | Cc1ccc(CNc2nc(-c3ccccn3)nnc2-c2ccccc2)cc1 | 6080% (inactive)
56 | COc1ccc(CNc2nc(-c3ccccn3)nnc2-c2ccccc2)cc1 | 5130% (inactive)
57 | O=C(NCCN1CCCCC1)c1cc(-c2ccccc2)on1 | 56.5% (inactive)
58 | CC1CN(Cc2ccc(O)c3ncccc23)CC(C)O1 (configuration not stated) | 4.72% (inactive)
59 | CC(C)(C)c1ccc(CNc2nc(-c3ccccn3)nnc2-c2ccccc2)cc1 | 3790% (inactive)
60 | CCCCNC(=O)c1cc(-c2ccccc2)on1 | 1050% (inactive)
61 | c1ccc(-c2nnc(-c3ccccn3)nc2NCc2cccnc2)cc1 | 3620% (inactive)
62 | c1ccc(-c2nnc(Nc3nc(-c4ccccn4)nnc3-c3ccccc3)s2)cc1 | 161% (inactive)
63 | O=C(Nc1nnc(-c2ccccc2)s1)c1cc(-c2ccccc2)on1 | 6.48% (inactive)

Row | SMILES | activity change, negative = decrease
64 | O=C(NC1CCc2ccccc2C1)c1cc(-c2ccccc2)on1 (configuration not stated) | -9.29% (inactive)
65 | OCC1CCN(Cc2ccc(O)c3ncccc23)CC1 | 29.9% (inactive)
66 | O=C(Nc1cn2ccccc2n1)c1cc(-c2ccccc2)on1 | 41.5% (inactive)
67 | Cn1c(-c2ccccc2)cnc1Nc1nc(-c2ccccn2)nnc1-c1ccccc1 | 210% (inactive)
68 | C[C@@H](Nc1nc(-c2ccccn2)nnc1-c1ccccc1)c1ccccc1 | 4300% (inactive)
69 | O=C(Nc1cnc2ccccc2c1)c1cc(-c2ccccc2)on1 | 17.3% (inactive)
70 | CN(C)c1nc(-c2ccccn2)nnc1-c1ccccc1 | 3380% (inactive)
71 | c1ccc(-c2nnc(-c3ccccn3)nc2N2CCN(c3ccncc3)CC2)cc1 | 4830% (inactive)
72 | Cc1ccc(CNC(=O)c2cc(-c3ccccc3)on2)cc1 | 10.4% (inactive)
73 | Cn1c(-c2ccccc2)cnc1NC(=O)c1cc(-c2ccccc2)on1 | 19% (inactive)
74 | Cc1ccc(NC(=O)c2cc(-c3ccccc3)on2)cn1 | 21.6% (inactive)
75 | c1ccc(-c2nnc(-c3ccccn3)nc2N2CCC(c3ccccc3)C2)cc1 (configuration not stated) | 5380% (inactive)
76 | N#CC1(c2ccccc2)CCN(Cc2ccc(O)c3ncccc23)CC1 | 208% (inactive)
77 | CC(C)(C)OC(=O)N1CCN(Cc2ccc(O)c3ncccc23)CC1 | 28.3% (inactive)
78 | CC(C)(C)CCNC(=O)c1cc(-c2ccccc2)on1 | 651% (inactive)
79 | CC(C)(C)CCNc1nc(-c2ccccn2)nnc1-c1ccccc1 | 7490% (inactive) and 6820% (inactive)
80 | COc1ccccc1N1CCN(Cc2ccc(O)c3ncccc23)CC1 | 52.8% (inactive)
81 | CN1CCN(C(=O)c2cc(-c3ccccc3)on2)CC1 | 13.1% (inactive)
82 | Cc1ccccc1CNC(=O)c1cc(-c2ccccc2)on1 | 25.4% (inactive)
83 | O=C(NCC1CC1)c1cc(-c2ccccc2)on1 | 798% (inactive)
84 | O=C(NCCCCO)c1cc(-c2ccccc2)on1 | 1710% (inactive)

test system: U2OS HRE-luciferase reporter, zinc medium, luminescence; test: as above; conditions: not given
Method in brief: as §1

Row | SMILES | AC50
85 | c1ccc(-c2nnc(-c3ccccn3)nc2Nc2cnc3ccccc3n2)cc1 | 10.6 µM
86 | Oc1ccc(CNC2CCc3ccccc32)c2cccnc12 (configuration not stated) | > 38 µM (inactive)
87 | c1ccc(-c2nnc(-c3ccccn3)nc2Nc2nc3ccccc3s2)cc1 | 5.6 µM
